Measurements published in ChEMBL document CHEMBL1132415, “Domain-structured N1,N2-derivatized hydrazines as inhibitors of ribonucleoside diphosphate reductase: redox-cycling considerations” (J Med Chem, 1999).

How the values were obtained:
[1] = (§1) Activity against metalloenzyme Ribonucleoside diphosphate reductase was evaluated from a subcutaneously growing murine tumor (sarcoma 180) implanted in B6D2F3 male mice at 0.01 conc
Method in brief: (§2)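 RdR from excised subcutaneous sarcoma 180 tumors in male B6D2F3 mice; chelators supplied in DMF. Enzyme-started at 37 °C, stopped by boiling at 0, 10, 20 min. Cytidine/deoxycytidine separated by cellulose TLC, radioactivity scanned. Protein by BSA-standard method.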

[2] = Inhibition of metalloenzyme Ribonucleoside diphosphate reductase.; design: concentration or dose not given beside the values; settings: concentration not given here; method in brief: as §2
[3] = as §1; method in brief: as §2; remark: listed apart in the source
[4] = Activity against metalloenzyme Ribonucleoside diphosphate reductase was evaluated from a subcutaneously growing murine tumor (sarcoma 180) implanted in B6D2F3 male mice at 1.0 conc; method in brief: as §2
[5] = Activity against metalloenzyme Ribonucleoside diphosphate reductase was evaluated from a subcutaneously growing murine tumor (sarcoma 180) implanted in B6D2F3 male mice at 0.00033 conc; method in brief: as §2
[6] = Activity against metalloenzyme Ribonucleoside diphosphate reductase was evaluated from a subcutaneously growing murine tumor (sarcoma 180) implanted in B6D2F3 male mice at 0.0033 conc; method in brief: as §2
[7] = Activity against metalloenzyme Ribonucleoside diphosphate reductase was evaluated from a subcutaneously growing murine tumor (sarcoma 180) implanted in B6D2F3 male mice at 0.033 conc; method in brief: as §2
[8] = (§3) Activity against metalloenzyme Ribonucleoside diphosphate reductase was evaluated from a subcutaneously growing murine tumor (sarcoma 180) implanted in B6D2F3 male mice at 0.1 conc; method in brief: as §2
[9] = as §3; method in brief: as §2; remark: listed apart in the source
[10] = (§4) Activity against metalloenzyme Ribonucleoside diphosphate reductase was evaluated from a subcutaneously growing murine tumor (sarcoma 180) implanted in B6D2F3 male mice, in reference to hydroxy-urea at 0.1 conc
[11] = as §4; remark: listed apart in the source
[12] = Activity against metalloenzyme Ribonucleoside diphosphate reductase was evaluated from a subcutaneously growing murine tumor (sarcoma 180) implanted in B6D2F3 male mice at 0.0002 conc; method in brief: as §2
[13] = Activity against metalloenzyme Ribonucleoside diphosphate reductase was evaluated from a subcutaneously growing murine tumor (sarcoma 180) implanted in B6D2F3 male mice at 0.002 conc; method in brief: as §2
[14] = Activity against metalloenzyme Ribonucleoside diphosphate reductase was evaluated from a subcutaneously growing murine tumor (sarcoma 180) implanted in B6D2F3 male mice at 0.02 conc; method in brief: as §2
[15] = Activity against metalloenzyme Ribonucleoside diphosphate reductase was evaluated from a subcutaneously growing murine tumor (sarcoma 180) implanted in B6D2F3 male mice at 0.027 conc; method in brief: as §2
[16] = Activity against metalloenzyme Ribonucleoside diphosphate reductase was evaluated from a subcutaneously growing murine tumor (sarcoma 180) implanted in B6D2F3 male mice, in reference to hydroxy-urea at 0.033 conc
[17] = Activity against metalloenzyme Ribonucleoside diphosphate reductase was evaluated from a subcutaneously growing murine tumor (sarcoma 180) implanted in B6D2F3 male mice, in reference to hydroxy-urea at 0.007 conc

Compound	inhibition [1] [%]	inhibition [2] [%]	inhibition [4] [%]	other results
Cc1ncc(CO)c(/C=N/Nc2ncc(Cl)cc2Cl)c1O	79	72	83	inhibition [3]: 78%
C[n+]1ccc(C(=O)N/N=C/c2cc(Cl)cc(Cl)c2O)cc1	0			
CCOC(=O)C[n+]1cc(CO)c(/C=N/Nc2ccccn2)c(O)c1C		15		
CCOC(=O)C[n+]1ccc(C(=O)N/N=C/c2cc(Br)ccc2O)cc1	0	81		
Cc1cc(O)nc(N/N=C/c2c(CO)cnc(C)c2O)n1		15	0	
COc1ccc(COC(=O)N/N=C/c2c(CO)cnc(C)c2O)cc1	0			
CC(=O)OCc1cnc(C)c(OC(C)=O)c1/C=N/Nc1ncccn1	24	73	79	inhibition [10]: 37%; inhibition [8]: 43%
Copper(II) Chelate of 1-[Pyridoxylidene]-2-[3',5'-chloro-2'-pyridyl]hydrazine Sulfate		81	85	inhibition [3]: 37%; inhibition [9]: 83%
Cc1ncc(CO)c(/C=N/Nc2nnc(N/N=C/c3c(CO)cnc(C)c3O)c3ccccc23)c1O				inhibition [3]: 0%
CC(=O)OCc1cnc(C)c(OC(C)=O)c1/C=N/Nc1ccccn1				inhibition [10]: 37%; inhibition [11]: 37%; inhibition [3]: 31%; inhibition [9]: 68%; inhibition [8]: 68%
Cc1c(O)c(/C=N/Nc2ncccn2)c(CO)c[n+]1C		15		
Cc1ncc(CO)c(/C=N/NC(=O)c2cc[n+](C)cc2)c1O	0			
Cc1ncc(CO)c(/C=N/NC(=O)c2ccnc3ccccc23)c1O		81		inhibition [12]: 11%; inhibition [15]: 63%
Cc1ncc(CO)c(/C=N/CC/N=C/c2c(CO)cnc(C)c2O)c1O				inhibition [3]: 0%
Oc1ccc(Br)cc1/C=N/Nc1ccccn1	0			
CC(=O)OCc1cnc(C)c(O)c1/C=N/Nc1ncccn1				inhibition [3]: 30%
Copper(II) Chelate of 1-[Pyridoxylidene]-2-[5'-chloro-2'-pyridyl]hydrazine Sulfate		81	82	inhibition [3]: 27%; inhibition [9]: 65%
C[n+]1ccccc1N/N=C/c1cc(Cl)cc(Cl)c1O				inhibition [5]: 8%; inhibition [6]: 34%; inhibition [16]: 82%; inhibition [7]: 58%
Cc1ncc(CO)c(/C=N/Nc2ccccn2)c1O	72			inhibition [17]: 15%

Second part, led by results:

inhibition [1] [%]	inhibition [2] [%]	inhibition [4] [%]	Compound	other results
	81		Cc1ncc(CO)c(/C=N/Nc2[nH]cnc3ncnc2-3)c1O	inhibition [5]: 18%; inhibition [6]: 21%; inhibition [7]: 72%
25	72	43	Cc1ncc(CO)c(/C=N/Nc2nc(Cl)c(Cl)c(Cl)c2Cl)c1O	inhibition [8]: 18%
0			Cc1c(O)c(/C=N/NC(=O)c2cc[n+](C)cc2)c(CO)c[n+]1C	
0	81		Cc1c(O)c(/C=N/N=c2\ccccn2C)c(CO)c[n+]1C	
	78	78	Cc1ncc(CO)c(/C=N/Nc2ncccn2)c1O	
22	73	59	1:2 Copper(II):1-[5'-Bromosalicylidene]-2-[isonicotinoyl]-hydrazine Formate Complex	inhibition [9]: 28%
	82		Oc1c(Cl)cc(Cl)cc1/C=N/Nc1ccccn1	inhibition [5]: 12%; inhibition [6]: 34%; inhibition [7]: 65%
	81		CCOC(=O)C[n+]1ccc(C(=O)N/N=C/c2cc(Cl)ccc2O)cc1	inhibition [12]: 18%; inhibition [13]: 10%; inhibition [14]: 77%
79	72	79	CCOC(=O)C[n+]1cc(CO)c(/C=N/Nc2ncccn2)c(O)c1C	inhibition [9]: 76%
	73	86	Copper(II)-Chelate of 1-[Pyridoxylidene]-2-[2'-pyrimidyl]-hydrazine Sulfate	inhibition [11]: 37%; inhibition [3]: 38%; inhibition [9]: 78%
35	72	71	1:2 Copper(II):1-[5'-Bromosalicylidene]-2-[N-(ethoxy-carbonylmethyl)isonicotinoyl]hydrazine Sulfate Complex	inhibition [9]: 64%
